We go through six compounds from ChEMBL document CHEMBL3120104, “Discovery of the first C-nucleoside HCV polymerase inhibitor (GS-6620) with demonstrated antiviral response in HCV infected patients” (J Med Chem, 2014).

A short description of data set [1]: Oral absorption in beagle dog at 5 mg/kg, po by LC/MS/MS analysis. The format is ADME, organism-based, Canis lupus familiaris. The conditions noted are these: in vivo. Also on record: dose 5 mg/kg, route oral. The essentials: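 Naive male beagle dogs were dosed once, orally at 5 mg/kg in EtOH/PEG 400/50 mM citrate buffer pH 4 (5/40/55), or intravenously at 0.5 mg/kg for reference. Plasma was sampled over 24 h and processed by acetonitrile precipitation. Bioavailability %F = AUC_po × Dose_iv / (AUC_iv × Dose_po).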

Data set [2] in a line: AUC (0 to infinity) in jagular vein cannulated beagle dog at 0.5 mg/kg, iv by LC/MS/MS analysis. Type of data set: ADME, organism-based, Canis lupus familiaris. Set-up: time infinity, dose 0.5 mg/kg, route intravenous. The conditions noted are these: plasma. The procedure, abridged: (§1)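 Naive male beagle dogs got a single intravenous infusion of 0.5 mg/kg in EtOH/PEG 400/water 5/20/75, adjusted to pH 4 with HCl. EDTA-K3 blood was collected over 24 h and plasma isolated. Plasma was precipitated with acetonitrile to a final 60%, filtered, dried, reconstituted in 20% acetonitrile and analysed.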

Data set [3] can be described thus: AUC (0 to infinity) in portal vein cannulated beagle dog at 0.5 mg/kg, iv by LC/MS/MS analysis. Type of data set: ADME, organism-based, Canis lupus familiaris. Also on record: time infinity, dose 0.5 mg/kg, route intravenous. The conditions noted are these: plasma. The essentials: as §1
The nature of data set [4]: Oral bioavailability in golden syrian hamster at 5 mg/kg. The conditions noted are these: in vivo. The format is ADME, organism-based, Mesocricetus auratus.
Data set [5] concerns Syrian golden hamster. The data set can be described thus: Cmax in golden syrian hamster assessed as liver triphosphate level at 5 mg/kg, po by LC/MS/MS analysis. The format is ADME, organism-based, Mesocricetus auratus. Set-up: dose 5 mg/kg, route oral. The conditions noted are these: in vivo. The essentials:
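Groups of 12 Golden Syrian hamsters were dosed orally at 5 mg-equiv/kg. Vehicle was EtOH/PEG400/water buffered with 50 mM pH 4 citrate at 2.5 mg-equiv/mL. Liver was homogenized in four volumes of ice-cold 0.1% KOH/67 mM EDTA in 70% MeOH containing 0.25 μM Cl-ATP, then centrifuged, dried and reconstituted in 1 mM ammonium phosphate pH 7.0. Triphosphate was measured by LC/MS/MS, with endogenous ATP checked for sample stability.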

Data set [6] deals with Syrian golden hamster. Briefly: Cmax in golden syrian hamster assessed as liver triphosphate level at 1 mg/kg, iv by LC/MS/MS analysis. The format is ADME, organism-based, Mesocricetus auratus. The conditions noted are these: in vivo. Also on record: dose 1 mg/kg, route intravenous. The procedure, abridged:
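Golden Syrian hamsters in groups of 12, dosed iv at 1 mg-equiv/kg in EtOH/PEG400/water adjusted to pH 4 with HCl (0.5 mg-equiv/mL). Liver homogenised in ice-cold 70% MeOH with 0.1% KOH, 67 mM EDTA and 0.25 μM Cl-ATP internal standard, then centrifuged, dried and reconstituted. Triphosphate measured by LC/MS/MS; endogenous ATP checked for sample stability.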

A short description of data set [7]: Metabolic stability in human liver S9 fraction assessed as extraction at 2 uM after 90 mins by LC/MS/MS analysis. The format is ADME, subcellular. The conditions noted are these: read-out: Stability. The procedure, abridged:
(§2)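 Compound at 2 μM was incubated with human intestinal or hepatic S9 fraction plus NADPH and UDPGA for 90 min at 37 °C. Time-point samples were quenched in aqueous acetonitrile/methanol with internal standard and analysed by LC/MS/MS. Half-life came from an exponential first-order fit, and hepatic extraction was predicted from half-life using the well-stirred model.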

Data set [8] is described as follows: Half life in human intestinal S9 fraction at 2 uM by LC/MS/MS analysis. Type of data set: ADME, Intestine. The procedure, abridged: as §2
The nature of data set [9]: Permeability across basolateral to apical side in human Caco2 cells at 10 uM after 1 to 2 hrs by LC/MS/MS analysis. The conditions noted are these: Caco-2, read-out: permeability. The format is ADME, cell-based. The essentials:
(§3)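 Caco-2 monolayers were grown at least 21 days, and membrane integrity was checked by TEER after buffer equilibration. Test compound was dosed at 10 μM on the apical or basolateral side, in duplicate wells. Receiver samples at 1 and 2 h were precipitated with acetonitrile plus internal standard and run by LC/MS/MS.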
Background: Passage across Caco-2 layers is used to estimate intestinal permeability.

The nature of data set [10]: Permeability across apical to basolateral side in human Caco2 cells at 10 uM after 1 to 2 hrs by LC/MS/MS analysis. Type of data set: ADME, cell-based. The conditions noted are these: Caco-2, read-out: permeability. The essentials: as §3
Data set [11] can be described thus: Aqueous solubility of the compound in phosphate buffer at pH 7 by reverse-phase UPLC-UV method. The format is physicochemical. The essentials: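 Excess solid was suspended in pH 7 phosphate buffer at ambient temperature, sonicated, then stirred for at least 2 h. After centrifugation, the supernatant was quantified by reverse-phase UPLC-UV.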
Data set [12] is described as follows: Lipophilicity, log D of the compound by HPLC/UV method. Type of data set: physicochemical. The essentials:
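A 10 mM DMSO stock was diluted 1:100 into 1:1 acetonitrile/water, shaken 30 min, and analysed by HPLC/UV on a C18 column with 20 mM ammonium acetate/acetonitrile mobile phase.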

Data set [13] can be described thus: Cytotoxicity against human HuH7 cells after 3 days by fluorescence assay. The conditions noted are these: Huh-7 cells. Type of data set: cell-based. The essentials: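 Huh-7 HCV replicon cells were seeded at 2000 cells/well in medium without Geneticin. Compounds were added as ten-point 1:3 DMSO dilutions in quadruplicate (final DMSO 0.44%), with […] as the 100% cytotoxicity control. After 3 days at 37 °C, cells were washed and given 400 nM calcein AM for 30 min at RT, and fluorescence read at ex 490/em 520 nm. Signal was normalized to DMSO and puromycin wells, and CC50 taken from a four-parameter Hill fit.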

Another data set has as its system Hepatitis C virus. The data set can be described thus: Antiviral activity against HCV genotype 1b infected in human HuH7 cells assessed as inhibition of viral replication after 3 days by luminescence assay. The format is functional, organism-based, Hepacivirus hominis. The conditions noted are these: Huh-7, 72 h. The essentials:
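Multiplex replicon assay carrying a renilla luciferase reporter, with stable GT1b, 1a and 2a replicons and chimeric 2b, 3a, 4a, 5a and 6a replicons. 2000 replicon cells/well in medium without Geneticin. Ten-step 1:3 serial dilutions, four replicates, 0.44% DMSO final. Incubated 3 days at 37 °C, 5% CO₂. Luminescence normalised to DMSO wells and to protease-inhibitor (ITMN-191) wells. EC50 from a four-parameter Hill fit.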

Data set [14] can be described thus: Metabolic stability in serum (unknown origin). Type of data set: ADME.
A further data set concerns Hepatocyte. Briefly: Prodrug coversion in human hepatocytes assessed as triphosphate formation assesed per million cells at 10 uM incubated for 1 hr followed by compound washout by liquid chromatography coupled with mass spectrometry. Type of data set: ADME, cell-based. Set-up: dose 10 uM. The essentials:
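Confluent primary human hepatocytes (0.88 × 10⁶ cells/well, Williams E medium) were exposed to 10 μM compound for 1 h, then to drug-free medium for 23 h. Cells were collected during and after exposure and extracted. Triphosphate was quantified by LC/MS/MS and expressed per million cells.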

pEC50: −log10 of the molar value. Converted amounts (≈) assume the structure as drawn.

As a reminder, the AUC(0-inf) is total exposure, with the tail of the curve extrapolated. Lower therefore signals less exposure. One may read the bioavailability as dose-corrected exposure relative to a reference, in per cent. Low values mean poor availability, high ones good availability. As a reminder, the Cmax is the peak of the concentration-time curve. The term half-life denotes the time in which the quantity being followed falls by half. Higher therefore signals slow loss. For orientation: solubility means how much of the substance goes into solution per volume. A low value points to a poorly soluble substance. The term logD denotes lipophilicity at a set pH, counting ionised and neutral species. Read a high logD as a more lipophilic compound. Broadly, the CC50 is the concentration that lowers cell viability or growth by half. Lower therefore signals harm at low concentration. For orientation: pEC50 means the negative decadic logarithm of the EC50, by convention in mol/L. For `CCC(CC)COC(=O)[C@H](C)NP(=O)(OC[C@H]1O[C@@](C#N)(c2ccc3c(N)ncnn23)[C@](C)(O)[C@@H]1O)Oc1ccccc1` (stereo not given in full), in data set [1], the Fa stood at 7.9%. For the same compound, the AUC(0-inf) was 0.02 µM·h in [2] and 0.21 µM·h in [3]. Also, the bioavailability in data set [4] was 5.4%. Further, the Cmax in the data set with Syrian golden hamster [5] amounted to 2260 nM; with Syrian golden hamster [6] it was 8330 nM. For the same compound, the hepatic extraction ratio at 1.5 h, 2 µM in data set [7] stood at 0.97. Moreover, the half-life at 2 µM in data set [8] worked out at 1.23 h. In addition, the Papp B→A at 10 µM in data set [9] came out at 7.2 ×10⁻⁶ cm/s. Moreover, the Papp A→B at 10 µM in data set [10] was determined as 0.36 ×10⁻⁶ cm/s. The compound also showed a solubility in data set [11] of 1.8 µg/mL (≈ 2.92 µM). In data set [12], this compound yielded a logD of 2.7. In data set [13], this compound registered a CC50 at 72 h of 35000 nM. Also, the pEC50 with Hepatitis C virus was 6.36.
Take `CC(C)OC(=O)[C@H](C)NP(=O)(OC[C@H]1O[C@@](C#N)(c2ccc3c(N)ncnn23)[C@]2(C)OC(=O)O[C@H]12)Oc1ccccc1` (stereo not given in full): the Stability entry in [14] was “Stable”. For the same compound, in data set [1], the Fa came to 29%. The Cmax in the data set with Syrian golden hamster [5] stood at 590 nM; with Syrian golden hamster [6] it was 1920 nM. The compound further gave a logD in [12] of 2.6. Moreover, the CC50 at 72 h in data set [13] was more than 89000 nM. The pEC50 in the data set on Hepatitis C virus is 5.85.
For the compound `COC(=O)[C@H](C)NP(=O)(OC[C@H]1O[C@@](C#N)(c2ccc3c(N)ncnn23)[C@](C)(O)[C@@H]1O)Oc1ccccc1` (stereo not given in full), in [4], the bioavailability is 0.9%. Also, the Cmax in the data set on Syrian golden hamster [5] was found to be 290 nM; in the data set on Syrian golden hamster [6], 6350 nM. For the same compound, the hepatic extraction ratio at 1.5 h, 2 µM in data set [7] stood at 0.9. Besides, the half-life at 2 µM in data set [8] was determined as 3.17 h. The Papp B→A at 10 µM in data set [9] worked out at 4.64 ×10⁻⁶ cm/s. The Papp A→B at 10 µM in data set [10] turned out to be 0.41 ×10⁻⁶ cm/s. The compound also came in with a logD in data set [12] of 1.3. This compound gave a CC50 at 72 h in [13] of more than 89000 nM. Also, the pEC50 in the data set on Hepatitis C virus is 5.86.
On to `C[C@H](NP(=O)(OC[C@H]1O[C@@](C#N)(c2ccc3c(N)ncnn23)[C@](C)(O)[C@@H]1O)Oc1ccccc1)C(=O)OCC(C)(C)C` (stereo not given in full), for which, in [1], the Fa is 13%. In addition, the figures for the AUC(0-inf) in [2] and in data set [3] were 0.09 µM·h and 0.25 µM·h, respectively. This compound also registered a bioavailability in data set [4] of 5.6%. Also, the Cmax in the data set with Syrian golden hamster [5] is 1440 nM; with Syrian golden hamster [6], 5180 nM. Besides, the hepatic extraction ratio at 1.5 h, 2 µM in [7] was found to be 0.94. Further, in [8], the half-life at 2 µM was determined as 1.42 h. For the same compound, the Papp B→A at 10 µM in data set [9] turned out to be 29.1 ×10⁻⁶ cm/s. For the same compound, the Papp A→B at 10 µM in [10] amounted to 0.69 ×10⁻⁶ cm/s. In [11], the solubility came out at 115 µg/mL (≈ 191 µM). This compound also displayed a logD in data set [12] of 2.3. The CC50 at 72 h in data set [13] amounted to 85000 nM. The pEC50 in the data set on Hepatitis C virus was 6.74.
`C[C@H](NP(=O)(OC[C@H]1O[C@@](C#N)(c2ccc3c(N)ncnn23)[C@](C)(O)[C@@H]1O)Oc1ccccc1)C(=O)OC1CCCC1` (stereo not given in full): the bioavailability in [4] turned out to be 6%. Further, the Cmax in the data set on Syrian golden hamster [5] was 840 nM; in the data set on Syrian golden hamster [6], 2800 nM. In the data set with Hepatocyte, the Drug metabolism entry is given as “Active”. In addition, the hepatic extraction ratio at 1.5 h, 2 µM in [7] was found to be 0.95. The compound further yielded a half-life at 2 µM in data set [8] of 0.5 h. In addition, in [9], the Papp B→A at 10 µM worked out at 5.86 ×10⁻⁶ cm/s. In addition, in data set [10], the Papp A→B at 10 µM amounted to 0.37 ×10⁻⁶ cm/s. Further, in data set [11], the solubility was found to be 10 µg/mL (≈ 16.7 µM). In data set [12], this compound came in with a logD of 2.2. The compound further registered a CC50 at 72 h in data set [13] of more than 89000 nM. Besides, in the data set on Hepatitis C virus, the pEC50 is 6.35.
For the compound `C[C@H](NP(=O)(OC[C@H]1O[C@@](C#N)(c2ccc3c(N)ncnn23)[C@](C)(O)[C@@H]1O)Oc1ccccc1)C(=O)OC(C)(C)C` (stereo not given in full), the hepatic extraction ratio at 1.5 h, 2 µM in [7] was determined as 0.84. Also, the half-life at 2 µM in data set [8] was more than 10.2 h. Besides, in data set [9], the Papp B→A at 10 µM is 31.1 ×10⁻⁶ cm/s. The Papp A→B at 10 µM in data set [10] was found to be 0.67 ×10⁻⁶ cm/s. In addition, the concentration in solution in data set [11] (solubility) was 380 µg/mL (≈ 646 µM). Besides, in data set [12], the pH-dependent lipophilicity (logD) was 2.2. In data set [13], the CC50 at 72 h is more than 89000 nM. In addition, in the data set with Hepatitis C virus, the pEC50 was less than 4.05.
